Results from paper PMC7480498 (Journal of Extracellular Vesicles, 2020).

Experiments:
[1] = In vivo toxicity: body weight and H&E staining of major organs; parameters: species or system nude mice
How it was run: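 BALB/c nude mice bearing subcutaneous axillary A549 xenografts (5 × 10^6 cells) were randomised at mean 80 mm3 into six groups (n = 10). Test formulations were given intravenously every two days for five doses, at 2 mg/kg and 0.8 mg/kg of the two loaded agents. One free-agent control was given by oral gavage at 20 mg/kg over 6 days. Body weight was measured every two days. At the end of treatment, one mouse per group was sacrificed, and heart, liver, spleen, lung and kidney were fixed in 4% paraformaldehyde, sectioned and stained with H&E.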

[2] = Safety evaluation: blood biochemical indices; assay type: in vivo, ICR mice; conditions: normal mice, n = 3
How it was run: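 ICR mice (20–22 g) were randomly divided into six groups and given the treatments used previously. Blood biochemical indices were then assessed.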

COc1cccc2c1C(=O)c1c(O)c3c(c(O)c1C2=O)C[C@@](O)(C(=O)CO)C[C@@H]3O[C@H]1C[C@H](N)[C@H](O)[C@H](C)O1 [Free DOX, doxorubicin]
body weight ([1]; A549 tumour-bearing nude mice during treatment): substantial weight loss | cardiac tissue histology (H&E) ([1]; nude mice bearing subcutaneous A549 tumour): noticeable cardiac tissue degeneration | level of serum creatine kinase [2]: significantly elevated
